Results reported in publication PMC3742633 (Molecular cancer therapeutics, 2013).

Legend:
[1] = system: BxPC-3 pancreatic cancer cells; experiment: BxPC-3 xenograft tumor growth; format: in vivo, Balb/C athymic mice; details: 25 mg/kg i.p. every 3 days × 4; similarly to gemcitabine
UACC-257 = experiment: NCI 60 cell line screen, Sulforhodamine B Assay; format: cell-based; details: Homo sapiens, UACC-257, 48 h
Outline: (§1)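 Run through the National Cancer Institute 60 cell line screening service on its panel of 59 human cancer lines in vitro. Cytostatic/toxic effect was read as cellular protein content (sulforhodamine B) over 48 h.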

IGROV1 = experiment: NCI 60 cell line screen, Sulforhodamine B Assay; format: cell-based; details: Homo sapiens, IGROV-1, 48 h
Outline: (§2)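 Run through the NCI-60 screening service: human cancer cell lines exposed to test compound for 48 h. Growth read as cellular protein content by sulforhodamine B staining, and GI50 derived from this.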

[2] = system: Jurkat T cell leukemia cells; experiment: Cell viability, trypan blue exclusion; format: cell-based; details: Homo sapiens, 48 h, read-out: IC50 cytotoxic effects (viability)
[3] = system: CT26 colon adenocarcinoma cells; experiment: CT26 xenograft tumor growth; format: in vivo, Balb/C athymic mice; details: 25 mg/kg i.p. every 3 days × 4; similarly to irinotecan
NCI-H23 = experiment: NCI 60 cell line screen, Sulforhodamine B Assay; format: cell-based; details: Homo sapiens, NCI-H23, 48 h
Outline: as §2

[4] = system: Jurkat T cell leukemia cells; experiment: Annexin V / propidium iodide flow cytometry; format: cell-based, human; details: five hours
SK-OV-3 = experiment: NCI 60 cell line screen, Sulforhodamine B Assay; format: cell-based; details: Homo sapiens, SK-OV-3, 48 h
Outline: as §1

SF-539 = experiment: NCI 60 cell line screen, Sulforhodamine B Assay; format: cell-based; details: Homo sapiens, SF-539, 48 h
Outline: as §2

hexokinase = experiment: Activity of purified hexokinase; format: biochemical; details: up to 100 μM; data not shown
MALME-3M = experiment: NCI 60 cell line screen, Sulforhodamine B Assay; format: cell-based; details: Homo sapiens, 48 h
Outline: as §2

Jurkat and H522 cells [5] = experiment: F26BP measurement in cells; format: cell-based, human; details: three hours exposure
Outline: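 Cells plated at 1×10^5/well, 24 h in RPMI or DMEM (5% CO2, 37°C), then exposed to test compound for 3 h. Cells triturated, washed twice in PBS, dissolved in […] NaOH. F26BP measured by coupled enzyme reaction and normalized to BCA protein. Triplicate or quadruplicate; unpaired two-tailed t-test.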

Solubility = format: physicochemical
Jurkat and H522 cells [6] = experiment: Intracellular ATP bioluminescence assay; format: cell-based, human
Outline: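 After plating at 1×10^5 cells/well (24 h, 37°C, 5% CO2) and 3 h test compound exposure, adherent cells were washed with cold PBS, lysed in passive lysis buffer and scraped. One freeze (−80°C)/thaw (37°C) cycle, cleared at 4°C. ATP read by firefly luciferase/D-luciferin luminescence at 560 nm against an ATP standard curve, as nmol/mg BCA protein.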

HOP-62 = experiment: NCI 60 cell line screen, Sulforhodamine B Assay; format: cell-based; details: Homo sapiens, HOP-62, 48 h
Outline: as §2

TK-10 = experiment: NCI 60 cell line screen, Sulforhodamine B Assay; format: cell-based; details: Homo sapiens, TK-10, 48 h
Outline: as §1

U-87 glioblastoma cells = experiment: U-87 MG xenograft tumor growth; format: in vivo, Balb/C athymic mice; details: 25 mg/kg i.p. every 3 days × 4; compared with temozolomide
Outline: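 U-87 MG cells from exponential culture (DMEM, 10% FCS) were washed and resuspended in PBS, and 1×10^6 cells were injected s.c. into 20 g Balb/C athymic mice. At 150–200 mg, tumours were randomised to DMSO, test compound (25 mg/kg i.p. every 3 days ×4) or temozolomide (30 mg/kg p.o., 3 days on/3 off). Blinded daily caliper mass = width²×length/2. Two experiments, n=8/group, mean±SD, unpaired two-tailed t-test.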

MOLT-4 = experiment: NCI 60 cell line screen, Sulforhodamine B Assay; format: cell-based; details: Homo sapiens, MOLT-4, 48 h
Outline: as §2

Jurkat or H522 cells = experiment: 2-[1-14C]-deoxy-D-glucose uptake; format: cell-based, human; details: three hours exposure, Jurkat and H522
Outline: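 Jurkat or H522 cells in RPMI 1640 + 10% FCS + 50 μg/ml gentamycin at 100,000/ml, treated immediately with DMSO vehicle or test compound for 3 h. Washed in glucose-free RPMI, 30 min with inhibitor, then 1 h with 14C-2-deoxyglucose (0.1 μCi/μl stock). Ice-cold washes, 0.5% SDS lysis, scintillation counting; counts normalized to BCA protein.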

EKVX = experiment: NCI 60 cell line screen, Sulforhodamine B Assay; format: cell-based; details: Homo sapiens, 48 h
Outline: as §2

NCI-H460 = experiment: NCI 60 cell line screen, Sulforhodamine B Assay; format: cell-based; details: Homo sapiens, NCI-H460, 48 h
Outline: as §2

OVCAR-8 = experiment: NCI 60 cell line screen, Sulforhodamine B Assay; format: cell-based; details: Homo sapiens, OVCAR-8, 48 h
Outline: as §2

OVCAR-4 = experiment: NCI 60 cell line screen, Sulforhodamine B Assay; format: cell-based; details: Homo sapiens, OVCAR-4, 48 h
Outline: as §2

LOX IMVI = experiment: NCI 60 cell line screen, Sulforhodamine B Assay; format: cell-based; details: Homo sapiens, 48 h
Outline: as §2

SK-MEL-2 = experiment: NCI 60 cell line screen, Sulforhodamine B Assay; format: cell-based; details: Homo sapiens, SK-MEL-2, 48 h
Outline: as §2

HS 578T = experiment: NCI 60 cell line screen, Sulforhodamine B Assay; format: cell-based; details: Homo sapiens, 48 h
Outline: as §2

SW-620 = experiment: NCI 60 cell line screen, Sulforhodamine B Assay; format: cell-based; details: Homo sapiens, SW-620, 48 h
Outline: as §1

PC-3 = experiment: NCI 60 cell line screen, Sulforhodamine B Assay; format: cell-based; details: Homo sapiens, PC-3, 48 h
Outline: as §2

T-47D = experiment: NCI 60 cell line screen, Sulforhodamine B Assay; format: cell-based; details: Homo sapiens, T47D, 48 h
Outline: as §1

UACC-62 = experiment: NCI 60 cell line screen, Sulforhodamine B Assay; format: cell-based; details: Homo sapiens, UACC-62, 48 h
Outline: as §1

SR = experiment: NCI 60 cell line screen, Sulforhodamine B Assay; format: cell-based; details: Homo sapiens, 48 h
Outline: as §1

UO-31 = experiment: NCI 60 cell line screen, Sulforhodamine B Assay; format: cell-based; details: Homo sapiens, UO-31, 48 h
Outline: as §1

For O=C(C=Cc1ccc2ccccc2n1)c1ccncc1 [PFK15, 1-(4-pyridinyl)-3-(2-quinolinyl)-2-propen-1-one], the “growth of pancreatic adenocarcinomas (BxPC-3)” value [1] was “suppressed the growth”, the GI50 (UACC-257) was 3.98 µM and the GI50 (IGROV1) was 4.37 µM. For the same compound, the IC50 [2] was 2.42 µM, the “growth of colon adenocarcinomas (CT26)” value [3] was “suppressed the growth” and the GI50 (NCI-H23) was 3.16 µM. For the same compound, the “cells undergoing early apoptosis (Annexin V+/PI−)” value ([4]; 3 μM) was “increased”, the “cells undergoing late apoptosis (Annexin V+/PI+)” value ([4]; 3 and 20 μM) was “dose-dependent increase” and the GI50 (SK-OV-3) was 15.1 µM. The GI50 (SF-539) was 2.51 µM, the “inhibition of activity of purified hexokinase” value (hexokinase) was “not inhibit” and the GI50 (MALME-3M) was 3.31 µM. The “effect on F26BP” value (Jurkat and H522 cells [5]) was “reduced”, the solubility (Solubility) was “limited solubility” and the “PFK15-mediated ATP depletion [% control]” value (Jurkat and H522 cells [6]; 5 mM glucose + 1 mM pyruvate, p value = 0.0017) was 45.62 ± 1.72%. For the same compound, the “PFK15-mediated ATP depletion [% control]” value (Jurkat and H522 cells [6]; 5 mM glucose alone) was 5.29 ± 0.85%, the “reversal of ATP depletion by glutamine” value (Jurkat and H522 cells [6]; addition of 4 mM glutamine, data not shown) was “could not be significantly reversed” and the “reversal of ATP depletion by lactate” value (Jurkat and H522 cells [6]; addition of 10 mM lactate, data not shown) was “could not be significantly reversed”. The “effect on intracellular ATP” value (Jurkat and H522 cells [6]; three hours exposure, Jurkat and H522) was “reduced”, the GI50 (HOP-62) was 2.34 µM and the GI50 (TK-10) was 4.07 µM. The “activity against glioblastoma growth (U-87 MG)” value (U-87 glioblastoma cells) was “lower than that observed by temozolomide”, the GI50 (MOLT-4) was 2.24 µM and the “effect on glucose uptake (14C-2DG)” value (Jurkat or H522 cells) was “reduced”. The GI50 (EKVX) was 12.9 µM, the GI50 (NCI-H460) was 3.47 µM and the GI50 (OVCAR-8) was 1.82 µM. It also gave a GI50 (OVCAR-4) of 2.34 µM, a GI50 (LOX IMVI) of 1.66 µM and a GI50 (SK-MEL-2) of 6.46 µM. The GI50 (HS 578T) was 20.9 µM, the GI50 (SW-620) was 1.7 µM and the GI50 (PC-3) was 3.16 µM. It also gave a GI50 (T-47D) of 3.63 µM, a GI50 (UACC-62) of 2.51 µM and a GI50 (SR) of 0.23 µM. For the same compound, the GI50 (UO-31) was 1.62 µM.
